Measurements reported in ChEMBL document CHEMBL1156756, “4-Oxo-beta-lactams (azetidine-2,4-diones) are potent and selective inhibitors of human leukocyte elastase” (J Med Chem, 2010).
The source made the active and inactive calls. The rule behind the calls is not given here.

Key:
[1] = target: T1, Myeloblastin (Homo sapiens) (UniProt P24158); assay: Inhibition of human proteinase 3
T1 sequence (whole entry): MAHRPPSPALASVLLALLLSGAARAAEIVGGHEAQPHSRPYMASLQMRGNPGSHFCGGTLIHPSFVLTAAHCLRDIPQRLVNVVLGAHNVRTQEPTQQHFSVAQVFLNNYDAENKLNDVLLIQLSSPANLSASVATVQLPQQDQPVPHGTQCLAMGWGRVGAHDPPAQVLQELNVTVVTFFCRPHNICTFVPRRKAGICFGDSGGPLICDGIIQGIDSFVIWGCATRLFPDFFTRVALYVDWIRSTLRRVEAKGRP
Procedure, shortened: (§1)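 Proteinase 3 stock (325 nM in 0.05 M acetate pH 6, 150 mM NaCl) mixed at 25 °C with inhibitor in DMSO and MeOSuc-Ala-Ala-Pro-Val-p-nitroanilide (stock 50 mM in DMSO) in 0.1 M HEPES pH 7.2. A410 followed for 20 000 s. Progress curves fitted to slow-binding equations. Uninhibited controls ran linearly.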

[2] = target: T2, Papain (Carica papaya) (UniProt P00784); assay: Inhibition of papaya papain at 60 uM
T2 sequence (whole entry): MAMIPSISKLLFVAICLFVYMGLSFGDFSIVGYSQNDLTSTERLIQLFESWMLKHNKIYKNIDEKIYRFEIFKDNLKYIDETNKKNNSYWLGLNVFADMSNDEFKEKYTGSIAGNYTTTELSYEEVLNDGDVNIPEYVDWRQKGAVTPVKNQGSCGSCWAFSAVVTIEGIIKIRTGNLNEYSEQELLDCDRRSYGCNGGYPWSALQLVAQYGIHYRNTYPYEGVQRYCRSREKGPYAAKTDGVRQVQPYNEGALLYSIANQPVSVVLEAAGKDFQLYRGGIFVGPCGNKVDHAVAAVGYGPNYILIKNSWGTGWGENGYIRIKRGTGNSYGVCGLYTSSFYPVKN
Procedure, shortened: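 Incubation method. Activated papain was held with inhibitor at 25 °C in 50 mM potassium phosphate pH 7.0 with 2.5 mM EDTA. At intervals, aliquots were assayed with BAPA substrate (stock 10 mM in DMSO) in the same buffer, reading A410 for 4 min. Inhibitor-free controls were run in parallel.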

[3] = target: T3, Cathepsin G (Homo sapiens) (UniProt P08311); assay: Inhibition of human cathepsin G at 60 uM
T3 sequence (whole entry): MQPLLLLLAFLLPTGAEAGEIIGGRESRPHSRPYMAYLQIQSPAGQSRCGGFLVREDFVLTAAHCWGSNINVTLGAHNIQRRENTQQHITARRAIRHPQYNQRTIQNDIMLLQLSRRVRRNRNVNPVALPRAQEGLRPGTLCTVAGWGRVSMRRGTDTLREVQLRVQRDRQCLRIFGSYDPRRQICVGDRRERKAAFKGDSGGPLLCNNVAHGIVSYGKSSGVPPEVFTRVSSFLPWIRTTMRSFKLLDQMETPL
Procedure, shortened: (§2)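 Cathepsin G stock (680 nM in 0.05 M acetate, pH 5.5) mixed at 25 °C with inhibitor in DMSO and Suc-Ala-Ala-Pro-Phe-p-nitroanilide (stock 42.5 mM in DMSO) in 0.1 M HEPES pH 7.5. A410 recorded continuously for 20 min. Progress curves fitted with slow-binding kinetics. Uninhibited controls ran linearly. Highest concentration tested 60 μM.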

[4] = target: T1, Myeloblastin (Homo sapiens); assay: Inhibition of human proteinase 3 at 60 uM; procedure, shortened: as §1
[5] = Chemical stability in phosphate buffer assessed as half life at pH 7.4; format: physicochemical
[6] = Stability in human plasma assessed as half life at pH 7.4
[7] = target: T3, Cathepsin G (Homo sapiens); assay: Inhibition of human cathepsin G; procedure, shortened: as §2
[8] = target: T1, Myeloblastin (Homo sapiens); assay: Inhibition of human proteinase 3 at 10 uM; procedure, shortened: as §1

SMILES | Activity ([1]; TDE = time-dependent effect) | Activity [2] | other results
CCC1(CC)C(=O)N(c2cccnc2)C1=O | tde |  | 
CCC1(CC)C(=O)N(Cc2ccccc2)C1=O | tde |  | 
CCC1(CC)C(=O)N(c2ccc(C)nc2)C1=O | tde |  | 
CC1(Cc2ccccc2)C(=O)N(c2ccccc2)C1=O |  | inactive | Activity [3]: inactive; inhibition [4]: 22%
CCC1(CC)C(=O)N(c2ccc(Cl)cc2)C1=O | tde |  | 
CC1(C)C(=O)N(c2ccccc2)C1=O | tde |  | 
CCC1(CC)C(=O)N(c2ccc(CSc3nnc(-c4ccccc4)o3)cc2)C1=O | tde |  | 
CCC1(CC)C(=O)N(c2ccc(OC)cc2)C1=O | tde |  | 
CCC1(CC)C(=O)N(c2ccccc2C)C1=O | tde |  | 
CCC1(CC)C(=O)N(c2ccc(CSc3ccccc3)cc2)C1=O |  | inactive | Activity [1]: 122 M⁻¹ s⁻¹
CCC1(CC)C(=O)N(c2ccc(CSc3nc4ccccc4s3)cc2)C1=O | tde |  | half-life [5]: 10 h; half-life [6]: 0.4 h
CCC1(CC)C(=O)N(c2ccccc2CSc2nnc(-c3ccccc3)o2)C1=O | tde |  | 
CCC1(CC)C(=O)N(c2ccc(CSc3nc4ccccc4o3)cc2)C1=O |  | inactive | Activity [1]: 29.6 M⁻¹ s⁻¹; Activity [3]: inactive
CCC1(CC)C(=O)N(c2ccc(C)cc2)C1=O | tde |  | 
CC1(C)C(=O)N(Cc2ccccc2)C1=O | tde |  | 
CCC1(CC)C(=O)N(c2ccc(CSc3nc4ccccc4s3)nc2)C1=O |  | inactive | Activity [1]: 4080 M⁻¹ s⁻¹; half-life [5]: 13 h; half-life [6]: 0.2 h; Activity [3]: inactive
CCCCC1(CC)C(=O)N(c2ccccc2)C1=O |  | inactive | Activity [7]: 47.3 M⁻¹ s⁻¹
CCC1(CC)C(=O)N(c2ccccc2)C1=O | tde |  | 
CCC1(CC(C)C)C(=O)N(c2ccccc2)C1=O | tde |  | 
CC1(C)C(=O)N(c2ccc(Cl)cc2)C1=O | tde |  | 
CCC1(CC)C(=O)N(c2ccc(C#N)cc2)C1=O |  | inactive | inhibition [8]: 16%; Activity [7]: 36.5 M⁻¹ s⁻¹
CCC1(CC)C(=O)N(c2ccc(CSc3nc4cc(C(=O)O)ccc4o3)cc2)C1=O |  | inactive | Activity [1]: 689 M⁻¹ s⁻¹; Activity [3]: inactive
CCC1(CC)C(=O)N(c2ccccc2CSc2nc3ccccc3s2)C1=O | tde |  | half-life [5]: 37 h; half-life [6]: 1.6 h
CCC1(CC)C(=O)N(c2ccccc2CSc2nccn2C)C1=O | tde |  | 
CCC1(CC)C(=O)N(c2cccc3ccccc23)C1=O |  | inactive | Activity [7]: 35.6 M⁻¹ s⁻¹
CCC1(Cc2ccccc2)C(=O)N(c2ccccc2)C1=O |  | inactive | Activity [1]: 20.2 M⁻¹ s⁻¹; Activity [3]: inactive
CCOC(=O)CN1C(=O)C(CC)(CC)C1=O | tde |  | 
CCC1(CC)C(=O)N(c2ccccc2CSc2nc3ccccc3o2)C1=O |  | inactive | Activity [1]: 361 M⁻¹ s⁻¹; Activity [3]: inactive
